One data set has as its system HeLa. In words: Antiproliferative activity against human HeLa cells after 48 hrs in presence of 10% FBS by MTT method. The format is functional. Put shortly:
(§1)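 Cells were grown to log phase in DMEM with 10% fetal bovine serum at 37 °C under humidified 5% CO₂. They were seeded at 10⁵ cells/well and left 24 h to reattach. Compounds were added at increasing concentrations with 10% FBS for 48 h. Values are the mean of three independent experiments, each run in triplicate.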
Background: Formazan colour is commonly taken as a measure of viable cells.

A further data set concerns MCF7. In words: Antiproliferative activity against human MCF7 cells after 48 hrs in presence of 10% FBS by MTT method. To be noted: MCF7, 48 h. The format is functional. Summed up:
as §1

Data set [1] is described as follows: Antiproliferative activity against human 293T cells after 48 hrs in presence of 10% FBS by MTT method. The format is cell-based. To be noted: 293T (HEK-293T) cells. Summed up:
as §1

A further data set concerns A549. The data set is described as follows: Antiproliferative activity against human A549 cells after 48 hrs in presence of 10% FBS by MTT method. The format is functional. The note with it: A549, 48 h. Summed up: as §1
The target of a further data set is T1, Aurora kinase A (Homo sapiens, UniProt O14965).
T1 sequence (O14965 whole entry): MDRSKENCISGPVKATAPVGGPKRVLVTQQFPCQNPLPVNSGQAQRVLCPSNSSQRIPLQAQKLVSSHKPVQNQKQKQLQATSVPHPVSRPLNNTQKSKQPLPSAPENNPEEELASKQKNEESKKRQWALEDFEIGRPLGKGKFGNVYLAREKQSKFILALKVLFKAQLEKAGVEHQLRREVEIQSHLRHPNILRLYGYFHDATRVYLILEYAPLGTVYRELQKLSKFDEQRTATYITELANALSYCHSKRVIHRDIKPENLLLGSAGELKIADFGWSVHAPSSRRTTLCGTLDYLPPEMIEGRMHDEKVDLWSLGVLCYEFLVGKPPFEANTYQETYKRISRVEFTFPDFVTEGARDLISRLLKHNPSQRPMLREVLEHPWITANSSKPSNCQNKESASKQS
In words: Inhibition of Aurora A (unknown origin).

Data set [2] addresses Receptor tyrosine-protein kinase erbB-2 (Homo sapiens, UniProt P04626). In words: Inhibition of HER2 (unknown origin).
The next data set has as its target Focal adhesion kinase 1 (Homo sapiens, UniProt Q05397). The data set is described as follows: Inhibition of FAK in human MCF7 cells. The format is cell-based.
Data set [3] addresses T2, Dual specificity mitogen-activated protein kinase kinase 1 (Homo sapiens, UniProt Q02750). The data set is described as follows: Inhibition of recombinant full length human N-terminal GST-tagged C-terminal His6-tagged MEK1 expressed in Escherichia coli using myelin basic protein as substrate in presence of activated BRAF and ERK2 by ELISA.
The target of data set [4] is Epidermal growth factor receptor (Homo sapiens, UniProt P00533). The data set is described as follows: Inhibition of EGFR (unknown origin).
Sequence of Epidermal growth factor receptor (P00533 whole entry): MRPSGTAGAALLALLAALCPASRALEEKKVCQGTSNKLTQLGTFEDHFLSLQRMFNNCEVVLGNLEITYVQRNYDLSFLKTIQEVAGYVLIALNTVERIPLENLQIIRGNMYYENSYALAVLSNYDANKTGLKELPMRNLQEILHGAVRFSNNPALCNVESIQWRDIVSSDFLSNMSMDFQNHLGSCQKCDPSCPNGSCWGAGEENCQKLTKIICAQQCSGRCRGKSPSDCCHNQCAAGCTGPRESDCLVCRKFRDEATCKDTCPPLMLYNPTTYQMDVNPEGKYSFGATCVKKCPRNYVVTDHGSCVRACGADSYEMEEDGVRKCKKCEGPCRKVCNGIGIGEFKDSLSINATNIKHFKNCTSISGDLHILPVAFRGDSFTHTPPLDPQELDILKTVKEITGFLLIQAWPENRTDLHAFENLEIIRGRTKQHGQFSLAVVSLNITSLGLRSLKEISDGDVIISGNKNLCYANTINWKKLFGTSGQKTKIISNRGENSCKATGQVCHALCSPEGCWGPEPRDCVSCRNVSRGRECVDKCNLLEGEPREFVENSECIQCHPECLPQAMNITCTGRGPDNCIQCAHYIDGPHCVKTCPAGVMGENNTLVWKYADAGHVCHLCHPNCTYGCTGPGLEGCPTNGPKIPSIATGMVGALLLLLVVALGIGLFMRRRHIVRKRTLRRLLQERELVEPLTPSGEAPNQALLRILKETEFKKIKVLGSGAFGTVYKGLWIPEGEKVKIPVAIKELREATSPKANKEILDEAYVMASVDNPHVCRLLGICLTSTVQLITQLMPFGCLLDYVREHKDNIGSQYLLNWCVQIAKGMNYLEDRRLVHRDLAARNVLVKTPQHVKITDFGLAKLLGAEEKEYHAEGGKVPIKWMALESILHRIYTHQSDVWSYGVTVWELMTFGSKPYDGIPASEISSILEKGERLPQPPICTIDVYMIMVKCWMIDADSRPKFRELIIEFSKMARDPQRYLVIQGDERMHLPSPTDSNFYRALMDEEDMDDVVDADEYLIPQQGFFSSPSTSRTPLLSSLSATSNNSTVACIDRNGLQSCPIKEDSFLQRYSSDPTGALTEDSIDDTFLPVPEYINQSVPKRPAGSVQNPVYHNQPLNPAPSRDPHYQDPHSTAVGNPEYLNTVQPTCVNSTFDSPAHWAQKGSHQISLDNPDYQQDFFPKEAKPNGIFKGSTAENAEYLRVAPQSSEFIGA
Data set [5] addresses Vascular endothelial growth factor receptor 2 (Homo sapiens, UniProt P35968). In words: Inhibition of VEGFR2 (unknown origin).
Data set [6] addresses T2, Dual specificity mitogen-activated protein kinase kinase 1. In words: Inhibition of MEK1 in […] human A549 cells assessed as reduction in ERK1/2 phosphorylation by ELISA. The format is cell-based.

Consider 21 molecules from ChEMBL document CHEMBL4477266, “Discovery of N-(benzyloxy)-1,3-diphenyl-1H-pyrazole-4-carboxamide derivatives as potential antiproliferative agents by inhibiting MEK” (Bioorg Med Chem, 2016).

Structures are written as SMILES.

Sequence of Vascular endothelial growth factor receptor 2 (P35968 whole entry): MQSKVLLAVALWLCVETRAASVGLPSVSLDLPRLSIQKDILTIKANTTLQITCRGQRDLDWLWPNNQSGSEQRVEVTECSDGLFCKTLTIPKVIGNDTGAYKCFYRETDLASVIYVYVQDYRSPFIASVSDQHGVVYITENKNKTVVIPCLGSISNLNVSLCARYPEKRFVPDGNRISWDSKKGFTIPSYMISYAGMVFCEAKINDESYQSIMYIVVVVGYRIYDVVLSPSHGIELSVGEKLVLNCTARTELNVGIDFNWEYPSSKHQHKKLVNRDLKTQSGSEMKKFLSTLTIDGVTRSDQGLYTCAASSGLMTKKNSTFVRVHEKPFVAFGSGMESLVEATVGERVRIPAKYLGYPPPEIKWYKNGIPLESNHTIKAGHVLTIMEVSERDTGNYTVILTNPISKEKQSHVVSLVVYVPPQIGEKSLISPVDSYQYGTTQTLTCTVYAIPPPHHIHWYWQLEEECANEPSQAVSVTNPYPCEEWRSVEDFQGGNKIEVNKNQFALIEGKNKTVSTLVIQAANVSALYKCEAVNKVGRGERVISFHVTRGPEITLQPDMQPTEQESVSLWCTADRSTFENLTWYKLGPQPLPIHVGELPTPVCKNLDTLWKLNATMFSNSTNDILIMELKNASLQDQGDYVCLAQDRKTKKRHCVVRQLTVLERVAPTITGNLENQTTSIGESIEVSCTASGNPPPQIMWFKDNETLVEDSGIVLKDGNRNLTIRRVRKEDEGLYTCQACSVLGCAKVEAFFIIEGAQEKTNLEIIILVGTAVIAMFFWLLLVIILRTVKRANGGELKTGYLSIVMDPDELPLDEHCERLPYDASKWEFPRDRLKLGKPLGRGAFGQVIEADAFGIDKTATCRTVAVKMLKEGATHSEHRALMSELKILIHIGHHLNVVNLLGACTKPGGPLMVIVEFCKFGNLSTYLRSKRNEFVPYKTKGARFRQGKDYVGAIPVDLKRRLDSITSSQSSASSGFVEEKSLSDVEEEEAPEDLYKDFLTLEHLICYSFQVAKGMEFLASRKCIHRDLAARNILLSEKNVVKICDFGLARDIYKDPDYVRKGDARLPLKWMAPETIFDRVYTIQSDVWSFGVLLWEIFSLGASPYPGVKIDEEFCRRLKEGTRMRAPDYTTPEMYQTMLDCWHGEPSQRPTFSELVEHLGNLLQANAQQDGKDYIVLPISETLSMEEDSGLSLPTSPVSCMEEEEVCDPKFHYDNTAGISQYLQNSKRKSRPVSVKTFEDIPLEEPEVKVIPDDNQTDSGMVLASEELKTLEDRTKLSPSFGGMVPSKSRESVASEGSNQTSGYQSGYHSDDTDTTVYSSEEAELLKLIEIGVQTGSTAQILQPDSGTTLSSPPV
Sequence of Focal adhesion kinase 1 (Q05397 whole entry): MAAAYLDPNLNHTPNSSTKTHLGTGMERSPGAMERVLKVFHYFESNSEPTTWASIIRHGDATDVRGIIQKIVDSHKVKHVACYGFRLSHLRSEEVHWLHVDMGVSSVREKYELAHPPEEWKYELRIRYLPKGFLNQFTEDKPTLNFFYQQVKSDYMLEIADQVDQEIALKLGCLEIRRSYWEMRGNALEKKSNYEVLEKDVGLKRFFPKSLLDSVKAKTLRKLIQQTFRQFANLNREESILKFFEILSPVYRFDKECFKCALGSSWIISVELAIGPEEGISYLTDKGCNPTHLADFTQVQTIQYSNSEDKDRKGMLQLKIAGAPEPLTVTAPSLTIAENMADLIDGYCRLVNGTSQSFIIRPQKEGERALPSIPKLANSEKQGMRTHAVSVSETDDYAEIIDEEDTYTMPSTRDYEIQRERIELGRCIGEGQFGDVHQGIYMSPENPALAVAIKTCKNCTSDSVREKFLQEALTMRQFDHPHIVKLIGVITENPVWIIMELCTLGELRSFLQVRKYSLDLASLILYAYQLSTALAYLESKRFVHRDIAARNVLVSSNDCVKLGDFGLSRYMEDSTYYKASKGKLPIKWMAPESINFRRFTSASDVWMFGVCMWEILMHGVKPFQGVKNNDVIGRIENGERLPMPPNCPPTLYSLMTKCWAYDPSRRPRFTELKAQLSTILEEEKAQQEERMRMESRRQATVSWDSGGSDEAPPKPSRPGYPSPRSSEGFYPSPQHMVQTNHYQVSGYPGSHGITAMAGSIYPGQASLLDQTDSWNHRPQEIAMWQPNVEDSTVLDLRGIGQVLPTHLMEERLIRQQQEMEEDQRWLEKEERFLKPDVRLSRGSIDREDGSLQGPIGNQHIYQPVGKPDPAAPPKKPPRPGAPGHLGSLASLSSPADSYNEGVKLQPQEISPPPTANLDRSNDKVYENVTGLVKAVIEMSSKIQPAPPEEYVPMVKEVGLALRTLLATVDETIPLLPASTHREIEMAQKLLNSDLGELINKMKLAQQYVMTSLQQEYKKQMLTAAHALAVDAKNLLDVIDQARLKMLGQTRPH
Sequence of Receptor tyrosine-protein kinase erbB-2 (P04626 whole entry): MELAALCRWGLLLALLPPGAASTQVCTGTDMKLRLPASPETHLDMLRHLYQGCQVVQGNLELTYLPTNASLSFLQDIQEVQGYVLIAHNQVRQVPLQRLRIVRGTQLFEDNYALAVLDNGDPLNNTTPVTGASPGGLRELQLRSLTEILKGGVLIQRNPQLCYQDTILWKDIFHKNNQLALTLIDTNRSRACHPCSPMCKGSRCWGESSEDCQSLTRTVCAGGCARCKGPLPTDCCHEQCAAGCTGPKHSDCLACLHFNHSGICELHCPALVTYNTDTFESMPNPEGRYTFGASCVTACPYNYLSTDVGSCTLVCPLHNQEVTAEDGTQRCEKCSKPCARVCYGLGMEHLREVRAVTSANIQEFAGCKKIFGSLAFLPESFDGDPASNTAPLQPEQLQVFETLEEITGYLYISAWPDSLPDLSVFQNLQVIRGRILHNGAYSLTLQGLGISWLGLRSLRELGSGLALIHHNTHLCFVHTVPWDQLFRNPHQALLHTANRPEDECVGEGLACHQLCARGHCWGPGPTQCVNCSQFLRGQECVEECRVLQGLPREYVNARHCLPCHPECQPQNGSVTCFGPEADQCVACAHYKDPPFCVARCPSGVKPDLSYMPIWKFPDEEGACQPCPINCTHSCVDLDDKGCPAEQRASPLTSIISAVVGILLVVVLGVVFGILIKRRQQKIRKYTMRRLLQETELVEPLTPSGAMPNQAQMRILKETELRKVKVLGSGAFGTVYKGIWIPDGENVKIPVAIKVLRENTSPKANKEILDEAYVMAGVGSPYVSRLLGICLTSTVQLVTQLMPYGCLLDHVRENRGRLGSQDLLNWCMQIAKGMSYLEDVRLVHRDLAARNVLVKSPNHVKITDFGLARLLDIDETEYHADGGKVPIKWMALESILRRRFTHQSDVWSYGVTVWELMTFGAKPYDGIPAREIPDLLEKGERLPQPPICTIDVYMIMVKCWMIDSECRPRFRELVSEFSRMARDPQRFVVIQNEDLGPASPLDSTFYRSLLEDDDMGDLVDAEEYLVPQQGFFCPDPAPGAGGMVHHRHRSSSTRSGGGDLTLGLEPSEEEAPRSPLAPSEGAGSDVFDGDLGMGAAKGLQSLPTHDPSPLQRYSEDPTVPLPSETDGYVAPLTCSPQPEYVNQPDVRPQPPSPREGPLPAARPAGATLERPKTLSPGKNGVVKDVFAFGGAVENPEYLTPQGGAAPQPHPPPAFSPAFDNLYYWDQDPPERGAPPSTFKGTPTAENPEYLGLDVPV

As a reminder, the GI50 is the concentration at which growth is held to half of that of the control. As usually defined, the CC50 is the concentration at which the toxic effect on the cells reaches its halfway point. Turning to `O=C(NOCc1ccccc1F)c1cn(-c2ccc(Cl)cc2)nc1-c1ccccc1`, the GI50 in the data set with HeLa was 4.17 µM; in the data set on MCF7, 15.1 µM; with A549 it was 12.1 µM. For the same molecule, the CC50 at 48 h in data set [1] turned out to be 126 µM.

In the case of `Cc1ccc(-n2cc(C(=O)NOCc3ccc(Cl)cc3Cl)c(-c3ccccc3)n2)cc1`, the results for the GI50 in the data set with HeLa, with MCF7 and in the data set with A549 were 2.04 µM, 2.31 µM and 1.08 µM, respectively. Besides, the CC50 at 48 h in data set [1] came out at 39.6 µM.

Regarding `Cc1ccc(-n2cc(C(=O)NOCc3ccccc3)c(-c3ccccc3)n2)cc1`, the GI50 came out at 6.69 µM with HeLa, 1.87 µM in the data set with MCF7 and 1.14 µM in the data set on A549. In addition, the CC50 at 48 h in data set [1] is 40.8 µM.

Consider `O=C(NOCc1ccccc1F)c1cn(-c2ccccc2)nc1-c1ccccc1`, for which the GI50 in the data set with HeLa is 11.8 µM; with MCF7 it was 16.1 µM; in the data set on A549 it was 5.94 µM. In addition, the CC50 at 48 h in [1] worked out at 75.7 µM.

As to `O=C(NOCc1ccccc1)c1cn(-c2ccccc2)nc1-c1ccccc1`, the GI50 with HeLa was found to be 8.83 µM; in the data set on MCF7 it was 13.4 µM; in the data set with A549 it was 5 µM. Also, the CC50 at 48 h in data set [1] is 122 µM.

As for `COc1ccc(-n2cc(C(=O)NOCc3ccccc3)c(-c3ccccc3)n2)cc1`, the GI50 in the data set on HeLa came to 2.64 µM; in the data set on MCF7 it was 2.77 µM; in the data set on A549, 1.94 µM. For the same molecule, in [1], the CC50 at 48 h stood at 201 µM.

As for `O=C(NOCc1ccc(Cl)cc1Cl)c1cn(-c2ccc(Cl)cc2)nc1-c1ccccc1`, the GI50 came out at 5.16 µM with HeLa, 16.2 µM in the data set with MCF7 and 13.1 µM with A549. Also, the CC50 at 48 h in data set [1] was determined as 46.3 µM.

For the molecule `COc1ccc(-n2cc(C(=O)NOCc3ccccc3F)c(-c3ccccc3)n2)cc1`, the GI50 was 2.9 µM in the data set on HeLa, 6 µM with MCF7 and 2.16 µM in the data set on A549. Besides, in [1], the CC50 at 48 h came to 24.6 µM.

Take `O=C(NOCc1ccc(Cl)cc1Cl)c1cn(-c2ccccc2)nc1-c1ccccc1`: the results for the concentration for 50% growth inhibition (GI50) with HeLa, in the data set on MCF7 and in the data set with A549 were 5.1 µM, 9.66 µM and 7.35 µM, respectively. Besides, the CC50 at 48 h in data set [1] amounted to 40.2 µM.

Consider `O=C(NOCc1ccccc1Cl)c1cn(-c2ccc(F)cc2)nc1-c1ccccc1`, for which the GI50 in the data set on HeLa was determined as 36.4 µM; in the data set with MCF7 it was 11.4 µM; with A549, 8.33 µM. The CC50 at 48 h in [1] is 44.7 µM.

`O=C(NOCc1ccccc1Cl)c1cn(-c2ccccc2)nc1-c1ccccc1`: the GI50 in the data set on HeLa was determined as 17.8 µM; in the data set with MCF7, 7.41 µM; with A549, 10.3 µM. Further, the CC50 at 48 h in [1] turned out to be 82 µM.

Broadly, the IC50 is the concentration at which inhibition is half-maximal. Take `Cc1ccc(-n2cc(C(=O)NOCc3ccccc3F)c(-c3ccccc3)n2)cc1`: the IC50 was 8.3 µM against Aurora kinase A; over 25 µM in data set [2]; 15.6 µM at Focal adhesion kinase 1; 0.091 µM in [3]; over 25 µM in data set [4]; over 25 µM in [5]. Also, in data set [6], the IC50 was 0.61 µM. For the same molecule, the values for the GI50 in the data set with HeLa, in the data set with MCF7 and in the data set with A549 were 1.18 µM, 2.11 µM and 0.26 µM, respectively. Also, the CC50 at 48 h in data set [1] turned out to be 20.6 µM.

For `O=C(NOCc1ccc(Cl)cc1Cl)c1cn(-c2ccc(F)cc2)nc1-c1ccccc1`, the values for the GI50 in the data set with HeLa, in the data set with MCF7 and in the data set on A549 were 7.35 µM, 25.3 µM and 14 µM, respectively. Moreover, the CC50 at 48 h in data set [1] turned out to be 45 µM.

Turning to `O=C(NOCc1ccccc1)c1cn(-c2ccc(F)cc2)nc1-c1ccccc1`, the GI50 with HeLa turned out to be 6.11 µM; with MCF7 it was 15.3 µM; in the data set with A549, 10.4 µM. Moreover, the cytotoxic concentration (CC50) at 48 h in [1] worked out at 217 µM.

With `COc1ccc(-n2cc(C(=O)NOCc3ccc(Cl)cc3Cl)c(-c3ccccc3)n2)cc1`, the GI50 came out at 5.75 µM in the data set with HeLa, 2.57 µM in the data set with MCF7 and 3.83 µM in the data set on A549. Further, the CC50 at 48 h in data set [1] worked out at 545 µM.

As for `COc1ccc(-n2cc(C(=O)NOCc3ccccc3Cl)c(-c3ccccc3)n2)cc1`, the GI50 in the data set on HeLa is 3.48 µM; in the data set on MCF7, 3.73 µM; with A549 it was 2.45 µM. Moreover, in [1], the CC50 at 48 h turned out to be 586 µM.

`O=C(NOCc1ccccc1F)c1cn(-c2ccc(F)cc2)nc1-c1ccccc1`: the values for the GI50 in the data set with HeLa, in the data set with MCF7 and with A549 were 10.3 µM, 12 µM and 17.5 µM, respectively. Besides, in [1], the CC50 at 48 h turned out to be 147 µM.

Regarding `Cc1ccc(-n2cc(C(=O)NOCc3ccccc3Cl)c(-c3ccccc3)n2)cc1`, the figures for the GI50 with HeLa, in the data set with MCF7 and with A549 were 4.68 µM, 2.64 µM and 0.38 µM, respectively. For the same molecule, the cytotoxic concentration (CC50) at 48 h in [1] came out at 38.7 µM.

`O=C(NOCc1ccccc1Cl)c1cn(-c2ccc(Cl)cc2)nc1-c1ccccc1`: the GI50 with HeLa worked out at 8.85 µM; in the data set on MCF7 it was 16.1 µM; with A549, 15.5 µM. In data set [1], the CC50 at 48 h worked out at 129 µM.

`O=C(NOCc1ccccc1)c1cn(-c2ccc(Cl)cc2)nc1-c1ccccc1`: the figures for the concentration for 50% growth inhibition (GI50) with HeLa, in the data set on MCF7 and in the data set with A549 were 8.35 µM, 10.8 µM and 13 µM, respectively. Moreover, the CC50 at 48 h in [1] was determined as 51.9 µM.

For `COc1cc2ncnc(Nc3ccc(F)c(Cl)c3)c2cc1OCCCN1CCOCC1` [GEFITINIB], in the data set on A549, the GI50 was found to be 2.86 µM.
